Results of several laboratories.
Each line is one published result; the experiments were not run side by side.
Method: competition with immobilised ligand
JAK3 JH1: Tyrosine-protein kinase JAK3, JH1 (JAK3, Homo sapiens, UniProt P52333)
JAK3: Tyrosine-protein kinase JAK3 (JAK3, Homo sapiens, UniProt P52333)

Structure (SMILES) | target | effect on | concentration | remaining binding [%]
CS(=O)(=O)NCC[C@H](NC(=O)c1cncc2c1cnn2-c1ccc(F)cc1)c1ccnc(S(C)(=O)=O)c1 | JAK3 JH1 | cell-free assay | 1 µM | 100
COC(=O)Nc1nc2ccc(C(=O)c3ccccc3)cc2[nH]1 | JAK3 | cell-free assay | 10 µM | 29
C[C@@H]1CN(c2ccc3ncc(-c4ccc5[nH]nc(C6CC6)c5c4)n3n2)C[C@H](C)O1 | JAK3 | binding | 0.5 µM | 11
CC(=O)N1CCC(c2ccc(C(=O)NC(=N)N)cc2C(F)(F)F)CC1 | JAK3 JH1 | cell-free assay | 1 µM | 100
CC(C)(C)c1ccc(-c2nc(CBr)nn2-c2cccc(O)c2)cc1 | JAK3 | cell-free assay | 10 µM | 65
COc1ccc2cc(OCC3(C(=O)O)CN(C(=O)c4ccc(F)cc4)C3)ccc2c1 | JAK3 JH1 | cell-free assay | 1 µM | 100
O=C(c1ccc(Nc2ncc(Cl)c(-c3ccc(Cl)s3)n2)cc1)N1CCC(N2CCCC2)CC1 | JAK3 JH1 | binding | 1 µM | 0.3
COc1cnc(Nc2cccc(S(N)(=O)=O)c2)nc1N1CCN(c2ccccc2)C(=O)C1 | JAK3 JH1 | binding | 1 µM | 16
O=C(NCC1CCOCC1)c1n[nH]cc1NC(=O)c1c(F)cccc1F | JAK3 JH1 | binding | 1 µM | 91
COc1cnc(Nc2cccc(S(N)(=O)=O)c2)nc1N1CCN(c2ccccc2)CC1 | JAK3 JH1 | binding | 1 µM | 42
C[C@@H](c1ccc(-n2cnc3c(N)ncnc32)cc1)N1CCc2nn(C)c(Cc3ccccc3)c2C1=O | JAK3 JH1 | binding | 0.1 µM | 96
C=CC(=O)N1CCC(C(=O)NCC(=O)N2CCN(c3nc(-c4cnc(N)nc4C(F)F)nc(N4CCOCC4)n3)CC2)CC1 | JAK3 JH1 | binding | 1 µM | 88
F[C@@H]1CCN(c2nccc(-c3cnn4ncccc34)n2)C1 | JAK3 JH1 | cell-free assay | 1 µM | 100
O=C(c1ccc(Nc2nccc(-c3cc4ccccc4s3)n2)cc1)N1CCC(N2CCCC2)CC1 | JAK3 JH1 | binding | 1 µM | 0.4
Cc1noc([C@H]2C[C@@H](c3ccc(C(F)(F)F)cc3)CN(C(=O)N3CCS(=O)(=O)C3)C2)n1 | JAK3 JH1 | cell-free assay | 1 µM | 100
COc1ccnn2ncc(-c3ccnc(N(C)C)n3)c12 | JAK3 JH1 | cell-free assay | 1 µM | 94
CNC(=O)c1ccc(Nc2ncc(C(F)(F)F)c(NCc3nccnc3N(C)S(C)(=O)=O)n2)cc1 | JAK3 | binding | 1 µM | 8.2
FC(F)(F)Oc1cccc(-c2cnc3ccc(-c4ccncc4)nn23)c1 | JAK3 JH1 | cell-free assay | 5 µM | 23
CN(C)c1nccc(-c2cnc3ncccn23)n1 | JAK3 JH1 | cell-free assay | 1 µM | 93
O=S(=O)(NC1CCC(c2cc(F)ccc2F)(S(=O)(=O)c2ccc(Cl)cc2)CC1)C(F)(F)F (stereo not shown) | JAK3 JH1 | cell-free assay | 1 µM | 100
Cc1cnc(Nc2ccc(C(=O)N3CCC(N4CCCC4)CC3)cc2)nc1-c1cc2ccccc2s1 | JAK3 JH1 | binding | 1 µM | 0
N[C@@H]1CCN(c2nccc(-c3cnn4ncccc34)n2)C1 | JAK3 JH1 | cell-free assay | 1 µM | 100
